Experimental data: PMC4339026 (Biopolymers, 2014)
Entries after “also recorded” stand apart in the source; their conditions may differ.

Assays:
ADAM10 = target: T1, ADAM10 (Homo sapiens, UniProt O14672); assay: Selectivity testing against zinc metalloproteases: ADAM10; type: biochemical; settings: read-out: IC50 ADAM10; n = 3 Mean ± SD
T1 sequence (O14672 214-748): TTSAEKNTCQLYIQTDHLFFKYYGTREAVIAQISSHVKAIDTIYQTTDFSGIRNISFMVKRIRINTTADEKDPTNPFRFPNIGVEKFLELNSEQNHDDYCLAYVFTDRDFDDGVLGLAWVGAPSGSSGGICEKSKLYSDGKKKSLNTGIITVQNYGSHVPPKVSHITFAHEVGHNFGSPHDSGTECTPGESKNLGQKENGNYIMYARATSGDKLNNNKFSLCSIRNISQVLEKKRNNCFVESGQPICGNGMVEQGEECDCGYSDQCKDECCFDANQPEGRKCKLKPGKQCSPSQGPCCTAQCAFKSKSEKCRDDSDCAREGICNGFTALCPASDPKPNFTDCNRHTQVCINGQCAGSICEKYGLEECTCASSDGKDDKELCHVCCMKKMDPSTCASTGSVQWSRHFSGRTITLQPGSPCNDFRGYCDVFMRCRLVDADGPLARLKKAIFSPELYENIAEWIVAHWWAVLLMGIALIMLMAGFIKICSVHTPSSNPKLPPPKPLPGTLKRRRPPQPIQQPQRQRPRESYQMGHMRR

meprin β = target: T2, meprin β (Homo sapiens, UniProt Q16820); assay: Meprin β inhibition kinetics / enzyme kinetics; type: biochemical
T2 sequence (Q16820 62-614 limits assumed): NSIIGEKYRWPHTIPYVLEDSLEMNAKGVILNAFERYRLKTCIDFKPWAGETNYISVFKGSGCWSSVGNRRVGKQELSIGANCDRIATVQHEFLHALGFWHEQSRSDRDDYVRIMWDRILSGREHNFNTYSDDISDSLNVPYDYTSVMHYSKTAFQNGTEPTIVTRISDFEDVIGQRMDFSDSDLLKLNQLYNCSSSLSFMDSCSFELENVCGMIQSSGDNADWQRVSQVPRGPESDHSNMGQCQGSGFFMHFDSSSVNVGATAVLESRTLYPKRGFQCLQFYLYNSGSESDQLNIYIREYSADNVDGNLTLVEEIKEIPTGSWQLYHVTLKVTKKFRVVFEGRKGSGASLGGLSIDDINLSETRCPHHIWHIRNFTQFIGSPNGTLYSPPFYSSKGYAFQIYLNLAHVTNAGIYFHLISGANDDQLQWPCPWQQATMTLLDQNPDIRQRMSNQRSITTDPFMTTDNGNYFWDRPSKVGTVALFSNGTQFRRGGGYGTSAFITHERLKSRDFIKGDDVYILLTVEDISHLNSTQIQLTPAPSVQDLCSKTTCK
Method in brief: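 Trypsin-activated meprin β at 1 nM was run with (MCA)-EDEDED-(K-ε-DNP) 0.5–25 μM plus varying inhibitor concentrations in 50 mM Hepes, 0.01% Brij-35, pH 7.5, at 25 °C. Fluorescence was read at ex 324/em 393 nm. Rates came from the linear portion of the progress curves. Ki and Ki′ came from nonlinear regression with a mixed-inhibition model. Mechanism came from the alpha parameter and was checked with Lineweaver-Burk plots.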

Structure (SMILES): O=C(Nc1cc(C(=O)Nc2ccc(S(=O)(=O)O)cc2S(=O)(=O)O)cc(C(=O)Nc2ccc(S(=O)(=O)O)cc2S(=O)(=O)O)c1)Nc1cc(C(=O)Nc2ccc(S(=O)(=O)O)cc2S(=O)(=O)O)cc(C(=O)Nc2ccc(S(=O)(=O)O)cc2S(=O)(=O)O)c1 [NF449, 4,4′,4″,4‴-[Carbonyl-bis[imino-5,1,3-benzenetriylbis-(carbonyl-imino)]]tetrakis(benzene-1,3-disulfonic acid)]
- IC50 (ADAM10): 1200 ± 100 nM
- Ki lower than IC50, fold (meprin β; meprin β Ki versus HTS IC50): 3 fold
- α = Ki/Ki′ (meprin β; mixed-model inhibition, non-linear regression): 3.6 ± 4.3
- mechanism of inhibition of meprin β (meprin β; non-linear regression and Lineweaver-Burke plots): mixed competitive/non-competitive inhibition modality; also recorded: competitive mechanism with elements of non-competitive inhibition
- Ki (meprin β; read-out: Ki meprin β, substrate (MCA)-EDEDED-(K-ε-DNP), mixed inhibition model): 22 ± 9.6 nM
